Measurements taken from ChEMBL document CHEMBL1122688, “Antimycotic azoles. 7. Synthesis and antifungal properties of a series of novel triazol-3-ones” (1984).

Assays:
Microsporum canis = assay: In vitro antifungal activity against Microsporum canis; format: functional
Procedure, shortened: (§1)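 Fungal growth-inhibition screen (Godefroi method) against dermatophytes, yeasts, moulds and other fungi. The value is the lowest concentration (µg/mL) giving total inhibition of growth, tested up to 100 µg/mL.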

[1] = In vivo activity against microsporosis guinea pig, measured as the ratio of animals cured/animals infected (C/I) at dose 20 mg/kg; 0/2; format: functional
[2] = In vivo activity against vaginal candidoses in rats, measured as the ratio of animals cured/animals infected (C/I) at dose 2.5 mg/kg; 0/2; format: functional
[3] = In vivo activity against vaginal candidoses in rats, measured as the ratio of animals cured/animals infected (C/I) at dose 10 mg/kg; 1/2; format: functional
Aspergillus fumigatus = assay: In vitro antifungal activity against Aspergillus fumigatus; format: functional; procedure, shortened: as §1
Candida albicans = assay: In vitro antifungal activity against Candida albicans; format: functional; procedure, shortened: as §1
Candida tropicalis = assay: In vitro antifungal activity against Candida tropicalis; format: functional; procedure, shortened: as §1
Cryptococcus neoformans = assay: In vitro antifungal activity against Cryptococcus neoformans; format: functional; procedure, shortened: as §1
[4] = In vitro antifungal activity against Mucor sp; format: functional; procedure, shortened: as §1
Phialophora verrucosa = assay: In vitro antifungal activity against Phialophora verrucosa; format: functional; procedure, shortened: as §1
Saprolegnia = assay: In vitro antifungal activity against Saprolegnia sp; format: functional; procedure, shortened: as §1
Sporothrix schenckii = assay: In vitro antifungal activity against Sporothrix schenck ii; format: functional; procedure, shortened: as §1
Trichophyton benhamiae = assay: In vitro antifungal activity against Trichophyton mentagrophytes; format: functional, Arthroderma benhamiae; procedure, shortened: as §1
Trichophyton rubrum = assay: In vitro antifungal activity against Trichophyton rubrum; format: functional; procedure, shortened: as §1
[5] = In vivo activity against microsporosis guinea pig, measured as the ratio of animals cured/animals infected (C/I) at dose 2.5 mg/kg; C/I = 0/2; format: functional
[6] = In vivo activity against microsporosis guinea pig, measured as the ratio of animals cured/animals infected (C/I) at dose 10 mg/kg; C/I = 2/2; format: functional
[7] = In vivo activity against vaginal candidoses in rats, measured as the ratio of animals cured/animals infected (C/I) at dose 2.5 mg/kg; C/I = 2/4; format: functional
[8] = In vivo activity against microsporosis guinea pig, measured as the ratio of animals cured/animals infected (C/I) at dose 10 mg/kg; C/I = 1/4; format: functional
[9] = In vivo activity against vaginal candidoses in rats, measured as the ratio of animals cured/animals infected (C/I) at dose 2.5 mg/kg; C/I = 1/2; format: functional
[10] = In vivo activity against microsporosis guinea pig, measured as the ratio of animals cured/animals infected (C/I) at dose 10 mg/kg; C/I = 4/6; format: functional
[11] = In vivo activity against microsporosis guinea pig, measured as the ratio of animals cured/animals infected (C/I) at dose 1.25 mg/kg; C/I = 0/2; format: functional
[12] = In vivo activity against microsporosis guinea pig, measured as the ratio of animals cured/animals infected (C/I) at dose 2.5 mg/kg; C/I = 0/6; format: functional
[13] = In vivo activity against vaginal candidoses in rats, measured as the ratio of animals cured/animals infected (C/I) at dose 0.63 mg/kg; C/I = 0/4; format: functional
[14] = In vivo activity against vaginal candidoses in rats, measured as the ratio of animals cured/animals infected (C/I) at dose 1.25 mg/kg; C/I = 1/6; format: functional
[15] = In vivo activity against vaginal candidoses in rats, measured as the ratio of animals cured/animals infected (C/I) at dose 2.5 mg/kg; C/I = 4/8; format: functional
[16] = In vivo activity against vaginal candidoses in rats, measured as the ratio of animals cured/animals infected (C/I) at dose 2.5 mg/kg; C/I = 2/2; format: functional
[17] = In vivo activity against vaginal candidoses in rats, measured as the ratio of animals cured/animals infected (C/I) at dose 0.63 mg/kg; C/I = 0/2; format: functional
[18] = In vivo activity against microsporosis guinea pig, measured as the ratio of animals cured/animals infected (C/I) at dose 10 mg/kg; C/I = 0/4; format: functional
[19] = In vivo activity against vaginal candidoses in rats, measured as the ratio of animals cured/animals infected (C/I) at dose 2.5 mg/kg; C/I = 9/10; format: functional
[20] = In vivo activity against vaginal candidoses in rats, measured as the ratio of animals cured/animals infected (C/I) at dose 0.63 mg/kg; C/I = 1/6; format: functional
[21] = In vivo activity against vaginal candidoses in rats, measured as the ratio of animals cured/animals infected (C/I) at dose 1.25 mg/kg; C/I = 1/4; format: functional
[22] = In vivo activity against microsporosis guinea pig, measured as the ratio of animals cured/animals infected (C/I) at dose 20 mg/kg; C/I = 0/2; format: functional
[23] = In vivo activity against vaginal candidoses in rats, measured as the ratio of animals cured/animals infected (C/I) at dose 10 mg/kg; C/I = 1/2; format: functional
Rattus norvegicus = assay: In vivo activity against vaginal candidoses in rats, measured as the ratio of animals cured/animals infected (C/I) at dose 1.25 mg/kg; C/I = 12/22; format: functional
[24] = In vivo activity against microsporosis guinea pig, measured as the ratio of animals cured/animals infected (C/I) at dose 10 mg/kg; C/I = 6/6; format: functional
[25] = In vivo activity against microsporosis guinea pig, measured as the ratio of animals cured/animals infected (C/I) at dose 1.25 mg/kg; C/I = 2/6; format: functional
[26] = In vivo activity against microsporosis guinea pig, measured as the ratio of animals cured/animals infected (C/I) at dose 2.5 mg/kg; C/I = 7/12; format: functional
[27] = In vivo activity against vaginal candidoses in rats, measured as the ratio of animals cured/animals infected (C/I) at dose 2.5 mg/kg; C/I = 20/24; format: functional
[28] = In vivo activity against vaginal candidoses in rats, measured as the ratio of animals cured/animals infected (C/I) at dose 0.63 mg/kg; C/I = 2/12; format: functional
[29] = In vivo activity against vaginal candidoses in rats, measured as the ratio of animals cured/animals infected (C/I) at dose 10 mg/kg; C/I = 5/6; format: functional
[30] = In vivo activity against microsporosis guinea pig, measured as the ratio of animals cured/animals infected (C/I) at dose 1.25 mg/kg; C/I = 3/6; format: functional
[31] = In vivo activity against microsporosis guinea pig, measured as the ratio of animals cured/animals infected (C/I) at dose 2.5 mg/kg; C/I = 5/8; format: functional
[32] = In vivo activity against vaginal candidoses in rats, measured as the ratio of animals cured/animals infected (C/I) at dose 2.5 mg/kg; C/I = 7/10; format: functional
[33] = In vivo activity against vaginal candidoses in rats, measured as the ratio of animals cured/animals infected (C/I) at dose 0.63 mg/kg; C/I = 4/10; format: functional
[34] = In vivo activity against vaginal candidoses in rats, measured as the ratio of animals cured/animals infected (C/I) at dose 1.25 mg/kg; C/I = 7/10; format: functional

| Compound | Inhibition (Microsporum canis) [µg/mL] | Inhibition (Aspergillus fumigatus) [µg/mL] | Inhibition (Candida albicans) [µg/mL] | Inhibition (Candida tropicalis) [µg/mL] | Inhibition (Cryptococcus neoformans) [µg/mL] | Inhibition [4] [µg/mL] | Inhibition (Phialophora verrucosa) [µg/mL] | Inhibition (Saprolegnia) [µg/mL] | Inhibition (Sporothrix schenckii) [µg/mL] | Inhibition (Trichophyton benhamiae) [µg/mL] | Inhibition (Trichophyton rubrum) [µg/mL] | C/I ratio [6] | further results |
| --- | --- | --- | --- | --- | --- | --- | --- | --- | --- | --- | --- | --- | --- |
| CC(=O)N1CCN(c2ccc(OC[C@@H]3COC(Cn4cncn4)(c4ccc(Cl)cc4Cl)O3)cc2)CC1 (some centres not stated) | 100 | – | – | – | – | – | – | – | – | – | – | – | C/I ratio [1]: 0; C/I ratio [2]: 0; C/I ratio [3]: 1 |
| Cc1nn(CC(C)C)c(=O)n1-c1ccc(N2CCN(c3ccc(OC[C@@H]4COC(Cn5ccnc5)(c5ccc(Cl)cc5Cl)O4)cc3)CC2)cc1 (some centres not stated) | >100 | >100 | >100 | 100 | 100 | >100 | >100 | >100 | >100 | 100 | 100 | 2 | C/I ratio [5]: 0; C/I ratio [7]: 0.5 |
| CCCn1nc(CC)n(-c2ccc(N3CCN(c4ccc(OC[C@@H]5COC(Cn6ccnc6)(c6ccc(Cl)cc6Cl)O5)cc4)CC3)cc2)c1=O (some centres not stated) | >100 | >100 | 100 | 10 | >100 | >100 | >100 | >100 | >100 | 10 | 100 | – | C/I ratio [8]: 1; C/I ratio [9]: 1 |
| CCCCn1nc(C)n(-c2ccc(N3CCN(c4ccc(OC[C@@H]5COC(Cn6ccnc6)(c6ccc(Cl)cc6Cl)O5)cc4)CC3)cc2)c1=O (some centres not stated) | >100 | >100 | 100 | 1 | 100 | >100 | >100 | >100 | >100 | 10 | 10 | – | C/I ratio [10]: 0.667; C/I ratio [11]: 0; C/I ratio [12]: 0; C/I ratio [13]: 0; C/I ratio [14]: 1; C/I ratio [15]: 0.5 |
| CCC(C)n1nc(C)n(-c2ccc(N3CCN(c4ccc(OC[C@@H]5COC(Cn6cncn6)(c6ccc(Cl)cc6Cl)O5)cc4)CC3)cc2)c1=O (some centres not stated) | >100 | >100 | 10 | >100 | >100 | >100 | >100 | >100 | >100 | 100 | >100 | 2 | C/I ratio [5]: 0; C/I ratio [16]: 1; C/I ratio [17]: 0 |
| CCn1nc(C)n(-c2ccc(N3CCN(c4ccc(OC[C@@H]5COC(Cn6cncn6)(c6ccc(Cl)cc6Cl)O5)cc4)CC3)cc2)c1=O (some centres not stated) | >100 | >100 | >100 | >100 | >100 | >100 | >100 | >100 | >100 | >100 | >100 | – | C/I ratio [18]: 0; C/I ratio [19]: 9; C/I ratio [20]: 1; C/I ratio [21]: 1 |
| Cc1nn(C)c(=O)n1-c1ccc(N2CCN(c3ccc(OC[C@@H]4COC(Cn5cncn5)(c5ccc(Cl)cc5Cl)O4)cc3)CC2)cc1 (some centres not stated) | >100 | >100 | >100 | >100 | >100 | >100 | >100 | >100 | >100 | >100 | >100 | – | C/I ratio [22]: 0; C/I ratio [9]: 1; C/I ratio [23]: 1 |
| CC(C)n1ncn(-c2ccc(N3CCN(c4ccc(OC[C@@H]5COC(Cn6cncn6)(c6ccc(Cl)cc6Cl)O5)cc4)CC3)cc2)c1=O (some centres not stated) | >100 | >100 | >100 | >100 | >100 | >100 | >100 | >100 | >100 | 100 | >100 | – | C/I ratio (Rattus norvegicus): 0.545; C/I ratio [24]: 1; C/I ratio [25]: 2; C/I ratio [26]: 0.583 (not active); C/I ratio [27]: 0.833; C/I ratio [28]: 0.167; C/I ratio [29]: 0.833 |
| CC(C)Cn1ncn(-c2ccc(N3CCN(c4ccc(OC[C@@H]5COC(Cn6cncn6)(c6ccc(Cl)cc6Cl)O5)cc4)CC3)cc2)c1=O (some centres not stated) | >100 | >100 | 100 | 10 | 100 | >100 | >100 | >100 | >100 | 10 | 10 | 2 | C/I ratio [30]: 0.5; C/I ratio [31]: 0.625; C/I ratio [32]: 0.7; C/I ratio [33]: 0.4; C/I ratio [34]: 0.7 |
